Data: ChEMBL document CHEMBL1124724, “Steroidal A ring aryl carboxylic acids: a new class of steroid 5 alpha-reductase inhibitors” (J Med Chem, 1990)

Assays:
[1] = Inhibition of Steroid 5-alpha-reductase of benign hyperplastic human prostatic tissue; details: read-out: Ki app
Procedure, shortened: (§1)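 Ethyl acetate quench with carrier steroids; product is DHT plus ADIOL from radiolabel split. Ki,app is given as a range over several microsome preparations; >10 000 means under 50% inhibition at top concentration.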

[2] = biological target: T1, Steroid 5-alpha-reductase (Rattus norvegicus, UniProt P24008+P31214); experiment: Inhibition of Steroid 5-alpha-reductase of rat ventral prostate tissue; format: tissue-based, Prostate gland
T1 sequence (P24008 whole entry): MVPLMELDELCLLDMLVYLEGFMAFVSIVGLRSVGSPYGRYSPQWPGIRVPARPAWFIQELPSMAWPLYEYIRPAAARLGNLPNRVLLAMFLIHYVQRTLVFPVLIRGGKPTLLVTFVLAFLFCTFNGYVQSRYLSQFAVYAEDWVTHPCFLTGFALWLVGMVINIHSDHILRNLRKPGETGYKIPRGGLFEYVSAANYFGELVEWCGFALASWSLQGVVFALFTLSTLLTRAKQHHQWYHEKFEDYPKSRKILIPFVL
T1 sequence (P31214 whole entry): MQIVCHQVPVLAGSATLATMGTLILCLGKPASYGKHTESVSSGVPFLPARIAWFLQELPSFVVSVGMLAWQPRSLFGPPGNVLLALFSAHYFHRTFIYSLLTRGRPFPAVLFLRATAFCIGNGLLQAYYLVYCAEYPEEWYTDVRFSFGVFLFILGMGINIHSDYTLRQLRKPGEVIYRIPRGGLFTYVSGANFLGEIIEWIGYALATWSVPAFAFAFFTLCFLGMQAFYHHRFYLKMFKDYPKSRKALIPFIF
Procedure, shortened: (§2)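 Activity is total 5α-reduced products (DHT + ADIOL) by radiolabel after ethyl acetate extraction. Ki,app is given as a range across microsome preparations; >10 000 means under 50% inhibition at highest concentration.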

[3] = biological target: T2, 3-oxo-5-alpha-steroid 4-dehydrogenase 2 (Homo sapiens, UniProt P31213); experiment: In vitro inhibition against Steroid 5-alpha-reductase of benign hyperplastic human prostatic tissue expressed as apparent inhibition constant; format: functional; details: read-out: Ki app; procedure, shortened: as §1
T2 sequence (P31213 whole entry): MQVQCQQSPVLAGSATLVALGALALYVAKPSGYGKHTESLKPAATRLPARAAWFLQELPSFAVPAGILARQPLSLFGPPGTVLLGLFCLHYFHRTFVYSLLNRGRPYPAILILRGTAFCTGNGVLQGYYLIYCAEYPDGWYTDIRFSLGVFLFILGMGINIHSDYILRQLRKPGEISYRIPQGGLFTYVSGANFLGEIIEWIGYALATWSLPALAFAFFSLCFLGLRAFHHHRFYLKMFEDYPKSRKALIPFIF

[4] = biological target: T1, Steroid 5-alpha-reductase; experiment: In vitro inhibition against Steroid 5-alpha-reductase of whole rat ventral prostate tissue expressed as apparent inhibition constant; format: functional, tissue-based, Prostate gland; procedure, shortened: as §2

| Structure (SMILES) | Ki [1] [nM] | Ki app [2] [nM] | Ki [3] [nM] | Ki app [4] [nM] |
| --- | --- | --- | --- | --- |
| CC(C)N(C(=O)[C@H]1CC[C@H]2[C@@H]3CCc4c(ccc(C(=O)O)c4Cl)[C@H]3CC[C@]12C)C(C)C | 120 | 900 | – | – |
| Cc1cc2c(cc1C(=O)O)CC[C@@H]1[C@@H]2CC[C@]2(C)[C@@H](C(=O)N(C(C)C)C(C)C)CC[C@@H]12 | 60 | 340 | – | – |
| CC(C)N(C(=O)[C@H]1CC[C@H]2[C@@H]3CCc4cc(C(=O)O)c(C(=O)O)cc4[C@H]3CC[C@]12C)C(C)C | – | – | 5000 | > 10000 |
| CC(C)N(C(=O)[C@H]1CC[C@H]2[C@@H]3CCc4cc(C(=O)O)c(Br)cc4[C@H]3CC[C@]12C)C(C)C | 76 | 260 | – | – |
| CC(C)N(C(=O)[C@H]1CC[C@H]2[C@@H]3CCc4cc(C(=O)O)c(Cl)cc4[C@H]3CC[C@]12C)C(C)C | 35 | 200 | – | – |
| CC(C)N(C(=O)[C@H]1CCC2c3ccc4cc(C(=O)O)ccc4c3CC[C@@]21C)C(C)C (stereo not given in full) | 36 | 350 | – | – |
| Cc1c(C(=O)O)ccc2c1CC[C@@H]1[C@@H]2CC[C@]2(C)[C@@H](C(=O)N(C(C)C)C(C)C)CC[C@@H]12 | 260 | 7000 | – | – |
| CC(C)(C)NC(=O)C1=CCC2C3CCc4cc(C(=O)O)ccc4C3CC[C@]12C (stereo not given in full) | 60 | 200 | – | – |
| CC(C)(C)NC(=O)[C@H]1CC[C@H]2[C@@H]3CCc4cc(C(=O)O)ccc4[C@H]3CC[C@]12C | 43 | 150 | – | – |
| CC(C)N(C(=O)[C@H]1CC[C@H]2[C@@H]3CCc4cc(C(=O)O)ccc4[C@H]3CC[C@]12C)C(C)C | 20 | 356 | – | – |
| CC(C)N(C(=O)[C@H]1CCC2C3C=Cc4cc(C(=O)O)ccc4C3CC[C@@]21C)C(C)C (stereo not given in full) | 30 | 450 | – | – |
| CC(C)N(C(=O)[C@H]1CC[C@H]2[C@@H]3CCc4c(ccc(C(=O)O)c4Br)[C@H]3CC[C@]12C)C(C)C | 212 | 1900 | – | – |
| CC(C)N(C(=O)[C@H]1CC[C@H]2[C@@H]3CCc4cc(C(=O)O)c(C#N)cc4[C@H]3CC[C@]12C)C(C)C | 65 | 950 | – | – |
| CC(C)N(C(=O)[C@H]1CC[C@H]2[C@@H]3CCc4c(ccc(C(=O)O)c4C#N)[C@H]3CC[C@]12C)C(C)C | 200 | > 10000 | – | – |
| CC(C)N(C(=O)[C@H]1CC[C@H]2[C@@H]3CCc4c(ccc(C(=O)O)c4F)[C@H]3CC[C@]12C)C(C)C | 10 | 500 | – | – |
